Experimental data: ChEMBL document CHEMBL3046615, “Isolation of nematicidal compounds from Tagetes patula L. yellow flowers: structure-activity relationship studies against cyst nematode Heterodera zeae infective stage larvae” (2011)
Active and inactive are the calls of the source. No cut-off for these calls is given here.

What was measured:
Heterodera zeae [1] = assay: Nematicidal activity against Heterodera zeae infective stage larvae assessed as nematode mortality at 1% under light conditions measured 48 hr post dose by stereoscopic microscopy; format: functional
Procedure, shortened: (§1)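 Freshly hatched H. zeae second-stage juveniles, 100 per Petri plate, three replicates. Samples in MeOH, DMSO or water were tested in glass cavity blocks; petroleum ether samples were dried onto the block and larvae transferred on agar pieces. Percentages are dilutions of 30 mg/mL stocks (extracts/fractions) or 1 mg/mL stocks (pure compounds). Incubated at 28 ± 2 °C in light or dark box; mortality averaged over three replicates.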

Heterodera zeae [2] = assay: Nematicidal activity against Heterodera zeae infective stage larvae assessed as nematode mortality at 0.5% under dark conditions measured 5 to 60 min post dose by stereoscopic microscopy; format: functional, organism-based
Procedure, shortened: (§2)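 H. zeae freshly hatched second-stage juveniles, 100 per plate, three replicates, at 28 ± 2 °C under light or in a dark box. Dilutions are % of a stock: 30 mg/mL for extracts/fractions, 1 mg/mL for pure compounds. Methanol-, DMSO- or water-soluble samples were tested in glass cavity blocks. Petroleum ether-soluble samples were air-dried in the block and covered with agar pieces bearing cultured larvae. Mortality was followed over 5–60 min; each value is the mean of three experiments.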

Heterodera zeae [3] = assay: Nematicidal activity against Heterodera zeae infective stage larvae assessed as nematode mortality at 0.5% under dark conditions measured 48 hr post dose by stereoscopic microscopy; format: functional; procedure, shortened: as §1
Heterodera zeae [4] = assay: Nematicidal activity against Heterodera zeae infective stage larvae assessed as nematode mortality at 0.125% under light conditions measured 24 hr post dose by stereoscopic microscopy; format: functional; procedure, shortened: as §1
Heterodera zeae [5] = assay: Nematicidal activity against Heterodera zeae infective stage larvae assessed as nematode mortality at 2% under light conditions measured 5 to 60 min post dose by stereoscopic microscopy; format: functional, organism-based; procedure, shortened: as §2
Heterodera zeae [6] = assay: Nematicidal activity against Heterodera zeae infective stage larvae assessed as nematode mortality at 0.125% under light conditions measured 5 to 60 min post dose by stereoscopic microscopy; format: functional, organism-based; procedure, shortened: as §2
Heterodera zeae [7] = assay: Nematicidal activity against Heterodera zeae infective stage larvae assessed as nematode mortality at 5% under dark conditions measured 5 to 60 min post dose by stereoscopic microscopy; format: functional, organism-based; procedure, shortened: as §2
Heterodera zeae [8] = assay: Nematicidal activity against Heterodera zeae infective stage larvae assessed as nematode mortality at 0.125% under light conditions measured 48 hr post dose by stereoscopic microscopy; format: functional; procedure, shortened: as §1
Heterodera zeae [9] = assay: Nematicidal activity against Heterodera zeae infective stage larvae assessed as nematode mortality at 0.25% under light conditions measured 5 to 60 min post dose by stereoscopic microscopy; format: functional, organism-based; procedure, shortened: as §2
Heterodera zeae [10] = assay: Nematicidal activity against Heterodera zeae infective stage larvae assessed as nematode mortality at 0.5% under light conditions measured 24 hr post dose by stereoscopic microscopy; format: functional; procedure, shortened: as §1
Heterodera zeae [11] = assay: Nematicidal activity against Heterodera zeae infective stage larvae assessed as nematode mortality at 0.25% under dark conditions measured 24 hr post dose by stereoscopic microscopy; format: functional; procedure, shortened: as §1
Heterodera zeae [12] = assay: Nematicidal activity against Heterodera zeae infective stage larvae assessed as nematode mortality at 0.125% under dark conditions measured 5 to 60 min post dose by stereoscopic microscopy; format: functional, organism-based; procedure, shortened: as §2
Heterodera zeae [13] = assay: Nematicidal activity against Heterodera zeae infective stage larvae assessed as nematode mortality at 1% under dark conditions measured 24 hr post dose by stereoscopic microscopy; format: functional; procedure, shortened: as §1
Heterodera zeae [14] = assay: Nematicidal activity against Heterodera zeae infective stage larvae assessed as nematode mortality at 1% under light conditions measured 72 hr post dose by stereoscopic microscopy; format: functional; procedure, shortened: as §1
Heterodera zeae [15] = assay: Nematicidal activity against Heterodera zeae infective stage larvae assessed as nematode mortality at 1% under light conditions measured 24 hr post dose by stereoscopic microscopy; format: functional; procedure, shortened: as §1
Heterodera zeae [16] = assay: Nematicidal activity against Heterodera zeae infective stage larvae assessed as nematode mortality at 0.25% under dark conditions measured 72 hr post dose by stereoscopic microscopy; format: functional; procedure, shortened: as §1
Heterodera zeae [17] = assay: Nematicidal activity against Heterodera zeae infective stage larvae assessed as nematode mortality at 0.5% under light conditions measured 5 to 60 min post dose by stereoscopic microscopy; format: functional, organism-based; procedure, shortened: as §2
Heterodera zeae [18] = assay: Nematicidal activity against Heterodera zeae infective stage larvae assessed as nematode mortality at 0.25% under light conditions measured 72 hr post dose by stereoscopic microscopy; format: functional; procedure, shortened: as §1
Heterodera zeae [19] = assay: Nematicidal activity against Heterodera zeae infective stage larvae assessed as nematode mortality at 1% under dark conditions measured 5 to 60 min post dose by stereoscopic microscopy; format: functional, organism-based; procedure, shortened: as §2
Heterodera zeae [20] = assay: Nematicidal activity against Heterodera zeae infective stage larvae assessed as nematode mortality at 0.125% under dark conditions measured 48 hr post dose by stereoscopic microscopy; format: functional; procedure, shortened: as §1
Heterodera zeae [21] = assay: Nematicidal activity against Heterodera zeae infective stage larvae assessed as nematode mortality at 0.125% under light conditions measured 72 hr post dose by stereoscopic microscopy; format: functional; procedure, shortened: as §1
Heterodera zeae [22] = assay: Nematicidal activity against Heterodera zeae infective stage larvae assessed as nematode mortality at 0.5% under dark conditions measured 24 hr post dose by stereoscopic microscopy; format: functional; procedure, shortened: as §1
Heterodera zeae [23] = assay: Nematicidal activity against Heterodera zeae infective stage larvae assessed as nematode mortality at 0.5% under light conditions measured 48 hr post dose by stereoscopic microscopy; format: functional; procedure, shortened: as §1
Heterodera zeae [24] = assay: Nematicidal activity against Heterodera zeae infective stage larvae assessed as nematode mortality at 0.25% under light conditions measured 24 hr post dose by stereoscopic microscopy; format: functional; procedure, shortened: as §1
Heterodera zeae [25] = assay: Nematicidal activity against Heterodera zeae infective stage larvae assessed as nematode mortality at 1% under light conditions measured 5 to 60 min post dose by stereoscopic microscopy; format: functional, organism-based; procedure, shortened: as §2
Heterodera zeae [26] = assay: Nematicidal activity against Heterodera zeae infective stage larvae assessed as nematode mortality at 0.25% under light conditions measured 48 hr post dose by stereoscopic microscopy; format: functional; procedure, shortened: as §1
Heterodera zeae [27] = assay: Nematicidal activity against Heterodera zeae infective stage larvae assessed as nematode mortality at 0.25% under dark conditions measured 5 to 60 min post dose by stereoscopic microscopy; format: functional, organism-based; procedure, shortened: as §2
Heterodera zeae [28] = assay: Nematicidal activity against Heterodera zeae infective stage larvae assessed as nematode mortality at 0.5% under light conditions measured 72 hr post dose by stereoscopic microscopy; format: functional; procedure, shortened: as §1
Heterodera zeae [29] = assay: Nematicidal activity against Heterodera zeae infective stage larvae assessed as nematode mortality at 0.125% under dark conditions measured 72 hr post dose by stereoscopic microscopy; format: functional; procedure, shortened: as §1
Heterodera zeae [30] = assay: Nematicidal activity against Heterodera zeae infective stage larvae assessed as nematode mortality at 1% under dark conditions measured 48 hr post dose by stereoscopic microscopy; format: functional; procedure, shortened: as §1
Heterodera zeae [31] = assay: Nematicidal activity against Heterodera zeae infective stage larvae assessed as nematode mortality at 0.25% under dark conditions measured 48 hr post dose by stereoscopic microscopy; format: functional; procedure, shortened: as §1
Heterodera zeae [32] = assay: Nematicidal activity against Heterodera zeae infective stage larvae assessed as nematode mortality at 1% under dark conditions measured 72 hr post dose by stereoscopic microscopy; format: functional; procedure, shortened: as §1
Heterodera zeae [33] = assay: Nematicidal activity against Heterodera zeae infective stage larvae assessed as nematode mortality at 2% under dark conditions measured 5 to 60 min post dose by stereoscopic microscopy; format: functional, organism-based; procedure, shortened: as §2
Heterodera zeae [34] = assay: Nematicidal activity against Heterodera zeae infective stage larvae assessed as nematode mortality at 0.125% under dark conditions measured 24 hr post dose by stereoscopic microscopy; format: functional; procedure, shortened: as §1
Heterodera zeae [35] = assay: Nematicidal activity against Heterodera zeae infective stage larvae assessed as nematode mortality at 0.5% under dark conditions measured 72 hr post dose by stereoscopic microscopy; format: functional; procedure, shortened: as §1
Heterodera zeae [36] = assay: Nematicidal activity against Heterodera zeae infective stage larvae assessed as nematode mortality at 5% under light conditions measured 5 to 60 min post dose by stereoscopic microscopy; format: functional, organism-based; procedure, shortened: as §2

SMILES | mortality (Heterodera zeae [1]) | Activity (Heterodera zeae [2]) | mortality (Heterodera zeae [3]) | mortality (Heterodera zeae [4]) | Activity (Heterodera zeae [5]) | Activity (Heterodera zeae [6]) | Activity (Heterodera zeae [7]) | mortality (Heterodera zeae [8]) | Activity (Heterodera zeae [9]) | mortality (Heterodera zeae [10]) | mortality (Heterodera zeae [11]) | Activity (Heterodera zeae [12]) | mortality (Heterodera zeae [13]) | mortality (Heterodera zeae [14]) | mortality (Heterodera zeae [15]) | mortality (Heterodera zeae [16]) | Activity (Heterodera zeae [17]) | mortality (Heterodera zeae [18]) | Activity (Heterodera zeae [19]) | mortality (Heterodera zeae [20]) | also measured
O=C(O)c1ccc(O)cc1 [PARABEN] | 50% | inactive | 40% | 0% | inactive | inactive | inactive | 40% | inactive | 0% | 0% | inactive | 0% | 100% | 0% | 50% | inactive | 50% | inactive | 10% | mortality (Heterodera zeae [21]): 50%; mortality (Heterodera zeae [22]): 0%; mortality (Heterodera zeae [23]): 40%; mortality (Heterodera zeae [24]): 0%; Activity (Heterodera zeae [25]): inactive; mortality (Heterodera zeae [26]): 40%; Activity (Heterodera zeae [27]): inactive; mortality (Heterodera zeae [28]): 50%; mortality (Heterodera zeae [29]): 40%; mortality (Heterodera zeae [30]): 40%; mortality (Heterodera zeae [31]): 40%; mortality (Heterodera zeae [32]): 70%; Activity (Heterodera zeae [33]): inactive; mortality (Heterodera zeae [34]): 0%; mortality (Heterodera zeae [35]): 50%; Activity (Heterodera zeae [36]): inactive
CCCCCCCCCCCCCCCCO [CETYL ALCOHOL] | 80% | inactive | 80% | 0% | inactive | inactive | inactive | 0% | inactive | 60% | 0% | inactive | 70% | 100% | 70% | 80% | inactive | 80% | inactive | 0% | mortality (Heterodera zeae [21]): 40%; mortality (Heterodera zeae [22]): 60%; mortality (Heterodera zeae [23]): 80%; mortality (Heterodera zeae [24]): 0%; Activity (Heterodera zeae [25]): inactive; mortality (Heterodera zeae [26]): 50%; Activity (Heterodera zeae [27]): inactive; mortality (Heterodera zeae [28]): 100%; mortality (Heterodera zeae [29]): 40%; mortality (Heterodera zeae [30]): 80%; mortality (Heterodera zeae [31]): 50%; mortality (Heterodera zeae [32]): 100%; Activity (Heterodera zeae [33]): inactive; mortality (Heterodera zeae [34]): 0%; mortality (Heterodera zeae [35]): 100%; Activity (Heterodera zeae [36]): inactive
COc1c(O[C@@H]2O[C@H](CO)[C@@H](O)[C@H](O)[C@H]2O)cc2oc(-c3ccc(O)c(O)c3)c(O)c(=O)c2c1O [PATULITRIN] | 20% | inactive | 20% | 0% | inactive | inactive | inactive | 0% | inactive | 0% | 0% | inactive | 0% | 50% | 0% | 20% | inactive | 20% | inactive | 0% | mortality (Heterodera zeae [21]): 10%; mortality (Heterodera zeae [22]): 0%; mortality (Heterodera zeae [23]): 0%; mortality (Heterodera zeae [24]): 0%; Activity (Heterodera zeae [25]): inactive; mortality (Heterodera zeae [26]): 20%; Activity (Heterodera zeae [27]): inactive; mortality (Heterodera zeae [28]): 50%; mortality (Heterodera zeae [29]): 10%; mortality (Heterodera zeae [30]): 40%; mortality (Heterodera zeae [31]): 10%; mortality (Heterodera zeae [32]): 50%; Activity (Heterodera zeae [33]): inactive; mortality (Heterodera zeae [34]): 0%; mortality (Heterodera zeae [35]): 40%; Activity (Heterodera zeae [36]): inactive
